ChEMBL document CHEMBL1156919, “Synthesis and induction of apoptosis signaling pathway of ent-kaurane derivatives” (Bioorg Med Chem, 2010)
Activity calls are given as the source filed them. The calls are words filed in the database; no cut-off is given here.

What was measured:
[1] = test system: RAW264.7; experiment: Induction of apoptosis in mouse RAW264.7 cells at 5 uM in presence of 40 uM caspase inhibitor z-VAD after 24 hrs by flow cytometry; type: functional, cell-based
Method in brief: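 RAW 264.7 cells given 5 μM for 24 h, with or without 40 μM z-VAD. Stained with 0.005% (w/v) PI and analysed by flow cytometry. Apoptotic percentage taken from a forward scatter versus PI fluorescence dot plot. Three independent experiments in triplicate, means ± SD.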

[2] = test system: RAW264.7; experiment: Induction of apoptosis in mouse RAW264.7 cells assessed as caspase 3 activation at 5 uM in presence of 40 uM caspase inhibitor z-VAD after 24 hrs by fluorimetric assay; type: functional, cell-based
Method in brief: (§1)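 RAW cells treated with 5 μM for 24 h, with or without 40 μM z-VAD. Caspase activity read fluorimetrically in cytosolic extracts. Substrates: Ac-DEVD-AMC for caspase-3, Ac-IETD-AFC for caspase-8, Ac-LEHD-AFC for caspase-9. Means ± SD of three independent experiments run in triplicate.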

[3] = test system: RAW264.7; experiment: Decrease in Bcl-xl protein expression in mouse RAW264.7 cells at 5 uM by Western blot; type: functional, cell-based
Method in brief: (§2)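 RAW 264.7 cells incubated with 5 μM and sampled at several time points. Cytosolic extracts run on SDS–PAGE (10–15% gels) and blotted to PVDF. Probed for p53, Bax, Bcl-2, Bcl-xl, XIAP, IAP-1 and IAP-2, then HRP secondary and chemiluminescence. β-actin served as loading control. Protein measured by Bio-Rad assay.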

[4] = test system: RAW264.7; experiment: Induction of apoptosis in mouse RAW264.7 cells at 1 uM after 24 hrs by flow cytometry; type: functional
Method in brief: (§3)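 RAW 264.7 cells exposed to 1–25 μM for 24 h. Stained with 0.005% (w/v) propidium iodide and analysed at once by flow cytometry. Apoptotic and necrotic fractions taken from a forward scatter versus PI fluorescence dot plot. Means ± SD of three independent experiments in triplicate.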

[5] = test system: RAW264.7; experiment: Induction of apoptosis in mouse RAW264.7 cells assessed as caspase 3 activation at 5 uM after 24 hrs by fluorimetry; type: functional, cell-based; method in brief: as §1
[6] = test system: HepG2; experiment: Cytotoxicity against human HepG2 cells assessed as reduction in cell viability after 24 hrs by MTT assay; type: functional, cell-based; settings: HepG2, 24 h
Method in brief: (§4)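 Cancer cells kept in DMEM with 10% FBS, L-glutamine and antibiotics. Exposed to 1–100 μM for 24 h, then MTT at 37 °C for 4 h. Formazan dissolved in DMSO and read at 540 nm. Triplicate wells, at least three independent experiments. Viability reduction expressed against untreated cultures. IC50 is the concentration giving 50% loss of viability.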

[7] = test system: RAW264.7; experiment: Increase in Bax protein expression in mouse RAW264.7 cells at 5 uM by Western blot; type: functional, cell-based; method in brief: as §2
[8] = test system: RAW264.7; experiment: Induction of apoptosis in mouse RAW264.7 cells assessed as caspase 8 activation at 5 uM after 24 hrs by fluorimetry; type: functional, cell-based; method in brief: as §1
[9] = test system: RAW264.7; experiment: Decrease in IAP protein expression in mouse RAW264.7 cells at 5 uM by Western blot; type: functional, cell-based; method in brief: as §2
[10] = test system: RAW264.7; experiment: Induction of apoptosis in mouse RAW264.7 cells assessed as caspase 9 activation at 5 uM after 24 hrs by fluorimetry; type: functional, cell-based; method in brief: as §1
[11] = test system: RAW264.7; experiment: Induction of apoptosis in mouse RAW264.7 cells assessed as caspase 8 activation at 5 uM in presence of 40 uM caspase inhibitor z-VAD after 24 hrs by fluorimetric assay; type: functional, cell-based; method in brief: as §1
[12] = Toxicity in thioglycolate-induced mouse peritoneal macrophages assessed as induction of apoptosis after 24 hrs by flow cytometry; type: cell-based; settings: peritoneal macrophage cell
Method in brief: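 Peritoneal macrophages collected from thioglycolate-injected mice and treated across a concentration range for 24 h. Stained with PI and analysed by flow cytometry for apoptotic percentage. Means ± SD of three independent experiments done in duplicate.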

[13] = test system: HT-29; experiment: Cytotoxicity against human HT-29 cells assessed as reduction in cell viability after 24 hrs by MTT assay; type: functional, cell-based; settings: HT-29, 24 h; method in brief: as §4
[14] = test system: RAW264.7; experiment: Cytotoxicity against mouse RAW264.7 cells assessed as reduction in cell viability after 24 hrs by MTT assay; type: functional, cell-based; settings: RAW264.7, 24 h
Method in brief: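 RAW 264.7 mouse macrophage line kept in RPMI 1640 with 10% FBS, L-glutamine and antibiotics. Treated with 1–100 μM for 24 h, then MTT at 37 °C for 4 h. Formazan taken up in DMSO and read at 540 nm. Triplicate, at least three independent experiments. IC50 is the concentration giving 50% loss of viability relative to untreated cells.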

[15] = test system: RAW264.7; experiment: Induction of apoptosis in mouse RAW264.7 cells at 1 to 25 uM after 24 hrs by flow cytometry; type: functional, cell-based; method in brief: as §3
[16] = test system: RAW264.7; experiment: Decrease in Bcl-2 protein expression in mouse RAW264.7 cells at 5 uM by Western blot; type: functional, cell-based; method in brief: as §2
[17] = test system: RAW264.7; experiment: Increase in p53 protein expression in mouse RAW264.7 cells at 5 uM by Western blot; type: functional, cell-based; method in brief: as §2
[18] = test system: RAW264.7; experiment: Induction of apoptosis in mouse RAW264.7 cells assessed as caspase 9 activation at 5 uM in presence of 40 uM caspase inhibitor z-VAD after 24 hrs by fluorimetric assay; type: functional, cell-based; method in brief: as §1
[19] = test system: HeLa; experiment: Cytotoxicity against human HeLa cells assessed as reduction in cell viability after 24 hrs by MTT assay; type: functional, cell-based; method in brief: as §4
[20] = Toxicity in thioglycolate-induced mouse peritoneal macrophages assessed as reduction in cell viability after 24 hrs by MTT assay; type: cell-based; settings: peritoneal macrophage cell
Method in brief: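 Primary peritoneal macrophages from thioglycolate-injected mice exposed to a range of concentrations for 24 h. Viability read by MTT at 37 °C for 4 h, formazan dissolved in DMSO, absorbance at 540 nm. Three independent experiments in duplicate, means ± SD.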

## C=C1C(=O)[C@@]23CC[C@H]4[C@@](C)(CCC[C@@]4(C)C(=O)OC)[C@@H]2CC[C@@H]1C3
[1]
  Activity: inactive
[2]
  Activity: inactive
[3]
  Activity: Active
[4]
  Activity: 50%
[5]
  Activity: Active
[6]
  IC50: 75 µM
[7]
  Activity: Active
[8]
  Activity: Active
[9]
  Activity: Active
[10]
  Activity: Active
[11]
  Activity: inactive
[12]
  Activity: Non-toxic
[13]
  IC50: 30 µM
[14]
  IC50: 1000 nM
[15]
  Activity: Active
[16]
  Activity: Active
[17]
  Activity: Active
[18]
  Activity: inactive
[19]
  IC50: 50 µM
[20]
  Activity: Non-toxic
